From ChEMBL document CHEMBL3526106, “Cytochrome P450 regulation by α-tocopherol in Pxr-null and PXR-humanized mice” (Drug Metab Dispos, 2013)

Legend:
Set-up in all cases: dose 500 mg/kg
Mus musculus [1] = assay: Effect on Ugt1a7c gene expression in male PXR null mouse liver at 500 mg/kg for 7 to 14 days dosed through vitamin E-deficient base diet by qPCR method; assay type: ADME, organism-based; details: in vivo, po
In short: (§1)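 Male mice on vitamin E deficient diet, switched at eight weeks to the same diet with 500 mg/kg DL-α-tocopheryl acetate (controls kept deficient); killed at nine or 10 weeks, livers flash frozen. Hepatic mRNA by SYBR Green qPCR with 25 ng cDNA and 150 nM primers, triplicate reactions; comparative threshold cycle method against β-actin, fold change versus deficient diet; mean ± SEM, two-tailed t-test.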

Mus musculus [2] = assay: Effect on Ugt1a9 gene expression in wild type mouse liver at 500 mg/kg for 7 to 14 days dosed through vitamin E-deficient base diet by qPCR method; assay type: ADME, organism-based; details: in vivo, po; in short: as §1
Mus musculus [3] = assay: Effect on Ugt1a9 gene expression in male PXR null mouse liver at 500 mg/kg for 7 to 14 days dosed through vitamin E-deficient base diet by qPCR method; assay type: ADME, organism-based; details: in vivo, po; in short: as §1
Mus musculus [4] = assay: Effect on Ugt1a10 gene expression in wild type mouse liver at 500 mg/kg for 7 to 14 days dosed through vitamin E-deficient base diet by qPCR method; assay type: ADME, organism-based; details: in vivo, po; in short: as §1
Mus musculus [5] = assay: Effect on Ugt1a10 gene expression in male PXR null mouse liver at 500 mg/kg for 7 to 14 days dosed through vitamin E-deficient base diet by qPCR method; assay type: ADME, organism-based; details: in vivo, po; in short: as §1
Mus musculus [6] = assay: Effect on Ugt2b5 gene expression in male PXR null mouse liver at 500 mg/kg for 7 to 14 days dosed through vitamin E-deficient base diet by qPCR method; assay type: ADME, organism-based; details: in vivo, po; in short: as §1
Mus musculus [7] = assay: Reduction in Cyp4a10 gene expression in PXR-humanized mouse liver at 500 mg/kg for 7 to 14 days dosed through vitamin E-deficient base diet by qPCR method; assay type: ADME, organism-based; details: in vivo, po
In short: (§2)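 Male mice (wild-type, Pxr-null, hPXR; NCI-bred) on vitamin E-deficient diet from 3 weeks of age; at 8 weeks half switched to same base diet supplemented with 500 mg/kg DL-α-tocopheryl acetate, rest kept deficient. Livers harvested at 9 and 10 weeks. qPCR: 25 ng cDNA, 150 nM each primer, SYBR Green, triplicate; comparative Ct vs β-actin; fold change enriched vs deficient diet; mean ± SEM, two-tailed unpaired t-test.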

Cyp2c37 = assay: Induction of Cyp2c37 gene expression in male PXR-humanized mouse liver at 500 mg/kg for 7 to 14 days dosed through vitamin E-deficient base diet by qPCR method; assay type: ADME, organism-based; details: po, read-out: FC; in short: as §1
Mus musculus [8] = assay: Induction of Cyp2c39 gene expression in wild type mouse liver at 500 mg/kg for 7 to 14 days dosed through vitamin E-deficient base diet by qPCR method; assay type: ADME, organism-based; details: in vivo, po; in short: as §1
Mus musculus [9] = assay: Drug metabolism in male PXR-humanized mouse assessed as urinary alpha-carboxyethylhydroxychroman glycine level at 500 mg/kg for 7 to 14 days dosed through vitamin E-deficient base diet by UPLC-ESI-QTOFMS method based metabolomics analysis; assay type: ADME, organism-based, Urine; details: in vivo, po
Mus musculus [10] = assay: Drug metabolism in male PXR-humanized mouse assessed as urinary alpha-carboxyethylhydroxychroman glucuronide level at 500 mg/kg for 7 to 14 days dosed through vitamin E-deficient base diet by UPLC-ESI-QTOFMS method based metabolomics analysis; assay type: ADME, organism-based, Urine; details: in vivo, po
In short: (§3)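 Male mice from three weeks of age on vitamin E deficient diet; at eight weeks, 24 h predose urine in metabolic cages, then half switched to the same diet supplemented with 500 mg/kg DL-α-tocopheryl acetate. 24 h urine collected at nine and 10 weeks. Urinary metabolites quantitated by UPLC-MRM on triple-quadrupole MS against authentic standards and calibration curves, normalized to urinary creatinine (µmol/mmol creatinine); mean ± SEM, two-tailed unpaired t-test.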

Mus musculus [11] = assay: Drug metabolism in male PXR-humanized mouse assessed as urinary alpha-carboxymethylbutylhydroxychroman glucuronide level at 500 mg/kg for 7 to 14 days dosed through vitamin E-deficient base diet by UPLC-ESI-QTOFMS method based metabolomics analysis; assay type: ADME, organism-based, Urine; details: in vivo, po; in short: as §3
Mus musculus [12] = assay: Drug metabolism in male wild type mouse assessed as urinary alpha-carboxyethylhydroxychroman glycine level at 500 mg/kg for 7 to 14 days dosed through vitamin E-deficient base diet by UPLC-ESI-QTOFMS method based metabolomics analysis; assay type: ADME, organism-based, Urine; details: in vivo, po
Mus musculus [13] = assay: Induction of Cyp2c39 gene expression in male PXR null mouse liver at 500 mg/kg for 7 to 14 days dosed through vitamin E-deficient base diet by qPCR method; assay type: ADME, organism-based; details: in vivo, po; in short: as §1
Mus musculus [14] = assay: Effect on Ugt1a6a gene expression in wild type mouse liver at 500 mg/kg for 7 to 14 days dosed through vitamin E-deficient base diet by qPCR method; assay type: ADME, organism-based; details: in vivo, po; in short: as §1
Mus musculus [15] = assay: Effect on Ugt1a6b gene expression in male PXR-humanized mouse liver at 500 mg/kg for 7 to 14 days dosed through vitamin E-deficient base diet by qPCR method; assay type: ADME, organism-based; details: in vivo, po; in short: as §1
Mus musculus [16] = assay: Drug metabolism in male wild type mouse assessed as urinary alpha-carboxymethylbutylhydroxychroman glucuronide level at 500 mg/kg for 7 to 14 days dosed through vitamin E-deficient base diet by UPLC-ESI-QTOFMS method based metabolomics analysis; assay type: ADME, organism-based, Urine; details: in vivo, po
Mus musculus [17] = assay: Drug metabolism in male PXR null mouse assessed as urinary alpha-carboxyethylhydroxychroman glycine level at 500 mg/kg for 7 to 14 days dosed through vitamin E-deficient base diet by UPLC-ESI-QTOFMS method based metabolomics analysis; assay type: ADME, organism-based, Urine; details: in vivo, po; in short: as §3
Mus musculus [18] = assay: Drug metabolism in male PXR null mouse assessed as urinary alpha-carboxymethylbutylhydroxychroman glucuronide level at 500 mg/kg for 7 to 14 days dosed through vitamin E-deficient base diet by UPLC-ESI-QTOFMS method based metabolomics analysis; assay type: ADME, organism-based, Urine; details: in vivo, po
Mus musculus [19] = assay: Induction of Cyp3a11 gene expression in male wild type mouse liver at 500 mg/kg for 7 to 14 days dosed through vitamin E-deficient base diet by qPCR method; assay type: ADME, organism-based; details: in vivo, po; in short: as §2
Mus musculus [20] = assay: Induction of Cyp3a11 gene expression in male PXR-humanized mouse liver at 500 mg/kg for 7 to 14 days dosed through vitamin E-deficient base diet by qPCR method; assay type: ADME, organism-based; details: in vivo, po; in short: as §2
Mus musculus [21] = assay: Induction of Cyp4f13 gene expression in male PXR null mouse liver at 500 mg/kg for 7 to 14 days dosed through vitamin E-deficient base diet by qPCR method; assay type: ADME, organism-based; details: in vivo, po; in short: as §2
Mus musculus [22] = assay: Induction of Cyp4f13 gene expression in male PXR-humanized mouse liver at 500 mg/kg for 7 to 14 days dosed through vitamin E-deficient base diet by qPCR method; assay type: ADME, organism-based; details: in vivo, po; in short: as §2
Mus musculus [23] = assay: Induction of Cyp4f14 gene expression in male PXR-humanized mouse liver at 500 mg/kg for 7 to 14 days dosed through vitamin E-deficient base diet by qPCR method; assay type: ADME, organism-based; details: in vivo, po; in short: as §2
Mus musculus [24] = assay: Induction of Cyp4f15 gene expression in male PXR-humanized mouse liver at 500 mg/kg for 7 to 14 days dosed through vitamin E-deficient base diet by qPCR method; assay type: ADME, organism-based; details: in vivo, po; in short: as §2
Mus musculus [25] = assay: Induction of Cyp4f15 gene expression in wild type mouse liver at 500 mg/kg for 7 to 14 days dosed through vitamin E-deficient base diet by qPCR method; assay type: ADME, organism-based; details: in vivo, po; in short: as §2
Mus musculus [26] = assay: Induction of Cyp4f16 gene expression in male PXR null mouse liver at 500 mg/kg for 7 to 14 days dosed through vitamin E-deficient base diet by qPCR method; assay type: ADME, organism-based; details: in vivo, po; in short: as §2

Activity (Mus musculus [1]): Not Active | Activity (Mus musculus [2]): Not Active | Activity (Mus musculus [3]): Not Active | Activity (Mus musculus [4]): Not Active | Activity (Mus musculus [5]): Not Active | Activity (Mus musculus [6]): Not Active | fold change (FC) (Mus musculus [7]): 2.4 | fold induction (Cyp2c37): 2 | Activity (Mus musculus [8]): Not Active | Activity (Mus musculus [13]): Not Active | Activity (Mus musculus [14]): Not Active | Activity (Mus musculus [15]): Not Active | Activity (Mus musculus [19]): Active | Activity (Mus musculus [20]): Not Active | Activity (Mus musculus [21]): Not Active | Activity (Mus musculus [22]): Not Active | Activity (Mus musculus [23]): Not Active | Activity (Mus musculus [24]): Not Active | Activity (Mus musculus [25]): Not Active | Activity (Mus musculus [26]): Not Active
Compound: CC(=O)Oc1c(C)c(C)c2c(c1C)CCC(C)(CCCC(C)CCCC(C)CCCC(C)C)O2 (racemic) [alpha-TOCHOPHERYL ACETATE]
Drug metabolism (Mus musculus [9]): metabolite_detected | Drug metabolism (Mus musculus [10]): metabolite_detected | Drug metabolism (Mus musculus [11]): metabolite_detected | Drug metabolism (Mus musculus [12]): metabolite_detected | Drug metabolism (Mus musculus [16]): metabolite_detected | Drug metabolism (Mus musculus [17]): metabolite_detected | Drug metabolism (Mus musculus [18]): metabolite_detected
